Experiments:
Type in all cases: ADME, organism-based
Conditions in all cases: in vivo
Staphylococcus aureus [1] = assay: Drug uptake per mg of protein in Staphylococcus aureus ATCC 25923 at 0.1 uM after 10 mins
Outline: (§1)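 Washed stationary-phase bacteria in PBS (10^8 to 10^9 cells/mL; OD650 ca. 0.7) incubated 10 min in the dark at room temperature with photosensitizer. Cells were then centrifuged, supernatant removed, and pellet digested in 2% aqueous SDS. Porphyrin measured by spectrofluorimetry, cell protein by modified Lowry with BSA standard; uptake expressed as nmol photosensitizer per mg cell protein.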

Staphylococcus aureus [2] = assay: Drug uptake per mg of protein in methicillin-resistant Staphylococcus aureus 110 at 0.1 uM after 10 mins
Outline: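 Bacterial suspensions (10^8 to 10^9 cells/mL in PBS) were incubated with porphyrin for 10 min in the dark at room temperature, then centrifuged. The pellet was digested in 2% aqueous SDS. Porphyrin was quantified by spectrofluorimetry and cell protein by modified Lowry assay (BSA standard). Uptake is given as nmol per mg cell protein.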

Escherichia coli = assay: Drug uptake per mg of protein in Escherichia coli O4 at 0.1 uM after 10 mins; outline: as §1

O=C(O)c1ccc(-c2c3nc(c(-c4ccncc4)c4ccc([nH]4)c(-c4ccncc4)c4nc(c(-c5ccncc5)c5ccc2[nH]5)C=C4)C=C3)cc1 [PORPHIRIN]
Drug uptake (Staphylococcus aureus [1]): 1.54 nmol/mg
Drug uptake (Staphylococcus aureus [2]): 1.5 nmol/mg
Drug uptake (Escherichia coli): 1.2 nmol/mg
